Assay results from ChEMBL document CHEMBL1144027, “Synthesis and antimycobacterial evaluation of newer 1-cyclopropyl-1,4-dihydro-6-fluoro-7-(substituted secondary amino)-8-methoxy-5-(sub)-4-oxoquinoline-3-carboxylic acids” (Bioorg Med Chem, 2008).
In brackets after ≈: the same amount, converted by molar mass.

Assays:
[1] = biological target: DNA gyrase subunit B (Mycobacterium smegmatis (strain ATCC 700084 / mc(2)155), UniProt A0QNE0); assay: Inhibition of Mycobacterium smegmatis MC2 DNA gyrase GyrB ATPase supercoiling activity; set-up: species or system Mycolicibacterium smegmatis
Chain of DNA gyrase subunit B (Mycobacterium smegmatis (strain ATCC 700084 / mc(2)155), UniProt A0QNE0) (A0QNE0 whole entry): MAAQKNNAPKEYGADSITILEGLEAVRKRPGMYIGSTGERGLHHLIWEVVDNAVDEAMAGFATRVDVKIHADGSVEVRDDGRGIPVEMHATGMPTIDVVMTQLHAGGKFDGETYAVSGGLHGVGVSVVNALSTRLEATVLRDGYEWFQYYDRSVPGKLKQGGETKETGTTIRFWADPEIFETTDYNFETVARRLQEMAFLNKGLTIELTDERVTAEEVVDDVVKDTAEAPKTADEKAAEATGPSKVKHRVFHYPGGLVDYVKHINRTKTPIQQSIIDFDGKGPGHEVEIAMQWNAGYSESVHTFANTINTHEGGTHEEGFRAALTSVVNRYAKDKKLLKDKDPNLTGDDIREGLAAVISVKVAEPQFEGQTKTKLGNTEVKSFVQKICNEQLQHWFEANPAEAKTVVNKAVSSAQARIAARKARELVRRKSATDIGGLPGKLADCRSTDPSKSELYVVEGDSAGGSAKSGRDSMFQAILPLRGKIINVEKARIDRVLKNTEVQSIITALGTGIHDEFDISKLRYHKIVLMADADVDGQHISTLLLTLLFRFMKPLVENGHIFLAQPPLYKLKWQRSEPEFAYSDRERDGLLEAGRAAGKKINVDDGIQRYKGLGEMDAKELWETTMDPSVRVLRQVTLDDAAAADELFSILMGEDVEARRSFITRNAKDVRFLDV
Method in brief: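 Gyrase purified from M. smegmatis MC2 cells; compounds in DMSO pre-incubated with enzyme, then 400 ng relaxed pUC18 added in 35 mM Tris-HCl pH 7.5, 5 mM MgCl2, 25 mM K glutamate, 2 mM spermidine, 2 mM ATP, BSA, tRNA, 5% glycerol; 30 min; heat-stopped 65 °C 15 min; agarose gel, ethidium bromide staining; ciprofloxacin 10 µg/ml and 5% DMSO controls.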

Mus musculus [2] = assay: Phototoxicity in Swiss albino mouse assessed as ear thickness at 140 mg/kg, po after 72 hrs of irradiation; assay type: organism-based; set-up: dose 140 mg/kg, route oral; conditions: in vivo
Method in brief: (§1)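 Female Swiss albino mice (~2 months, 20-25 g), fasted ≥18 h, single 140 mg/kg oral gavage dose; groups of 6 (compound, lomefloxacin HCl 140 mg/kg, 0.5% carboxymethylcellulose vehicle 10 ml/kg); UV irradiation 4 h (~18 J/cm²) right after dosing; both ears scored for erythema, oedema, thickness pre-dose, at end of irradiation, and ~24-96 h; thickness given as mean of both ears ± SEM.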

Vero = assay: Cytotoxicity against african green monkey Vero cells after 72 hrs by MTT assay; assay type: cell-based; conditions: Chlorocebus sabaeus
Method in brief: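 Mammalian Vero cells exposed to compounds at 62.5 µg/ml for 72 h; viability read by cellular conversion of MTT to formazan (Cell Titer 96 non-radioactive proliferation assay).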

Mus musculus [3] = assay: (§2) Phototoxicity in Swiss albino mouse assessed as erythema incidence at 140 mg/kg, po after 48 hrs of irradiation; assay type: organism-based; set-up: dose 140 mg/kg, route oral; conditions: in vivo; method in brief: as §1
Mus musculus [4] = assay: Phototoxicity in Swiss albino mouse assessed as ear thickness at 140 mg/kg, po after 4 hrs of irradiation; assay type: organism-based; set-up: dose 140 mg/kg, route oral; conditions: in vivo; method in brief: as §1
[5] = tested on: Mycobacterium tuberculosis; assay: Antimycobacterial activity against Mycobacterium tuberculosis ATCC 35801 infected in CD1 mouse assessed as bacterial load in spleen at 50 mg/kg, ip after 10 days; assay type: functional; conditions: route intraperitoneal
Method in brief: (§3)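 Female CD-1 mice, 6 weeks old, six per group, infected IV via caudal vein with ~10⁷ viable organisms. Intraperitoneal treatment started 10 days after inoculation and ran 10 days. At 35 days post-infection, spleens and right lungs were homogenised and serially 10-fold diluted onto 7H10 agar, incubated 4 weeks at 37 °C in ambient air. CFU compared with vehicle-treated controls.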

Mus musculus [6] = assay: as §2; assay type: organism-based; set-up: dose 140 mg/kg, route oral; conditions: in vivo; method in brief: as §1; remark: listed apart in the source
Mus musculus [7] = assay: Phototoxicity in Swiss albino mouse assessed as erythema incidence at 140 mg/kg, po after 96 hrs of irradiation; assay type: organism-based; set-up: dose 140 mg/kg, route oral; conditions: in vivo; method in brief: as §1
Mus musculus [8] = assay: Phototoxicity in Swiss albino mouse assessed as ear thickness at 140 mg/kg, po after 96 hrs of irradiation; assay type: organism-based; set-up: dose 140 mg/kg, route oral; conditions: in vivo; method in brief: as §1
[9] = tested on: Mycolicibacterium smegmatis; assay: Antimycobacterial activity against Mycobacterium smegmatis MC2 by agar dilution method; assay type: functional
Method in brief: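 Agar dilution in Middlebrook 7H11 agar with OADC, run along NCCLS-recommended lines; M. smegmatis ATCC 14468 (MC2); MIC determined in duplicate.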

Mus musculus [10] = assay: Phototoxicity in Swiss albino mouse assessed as ear thickness at 140 mg/kg, po after 48 hrs of irradiation; assay type: organism-based; set-up: dose 140 mg/kg, route oral; conditions: in vivo; method in brief: as §1
[11] = tested on: Mycobacterium tuberculosis; assay: Antimycobacterial activity against Mycobacterium tuberculosis ATCC 35801 infected in CD1 mouse assessed as bacterial load in lungs at 50 mg/kg, ip after 10 days; assay type: functional; conditions: route intraperitoneal; method in brief: as §3
[12] = Selectivity index, ratio of IC50 for monkey Vero cells to MIC for Mycobacterium tuberculosis H37Rv; assay type: functional
[13] = tested on: Mycobacterium tuberculosis; assay: Antimycobacterial activity against Mycobacterium tuberculosis H37Rv by agar dilution method; assay type: functional
Method in brief: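 Agar dilution MIC on Middlebrook 7H11 agar with OADC, following the NCCLS-recommended approach, run in duplicate. The MDR clinical isolate was resistant to isoniazid, rifampicin, ethambutol and ofloxacin.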

Mus musculus [14] = assay: Phototoxicity in Swiss albino mouse assessed as erythema incidence at 140 mg/kg, po after 24 hrs of irradiation; assay type: organism-based; set-up: dose 140 mg/kg, route oral; conditions: in vivo; method in brief: as §1
Mus musculus [15] = assay: Phototoxicity in Swiss albino mouse assessed as ear thickness at 140 mg/kg, po after 24 hrs of irradiation; assay type: organism-based; set-up: dose 140 mg/kg, route oral; conditions: in vivo; method in brief: as §1
Mus musculus [16] = assay: Phototoxicity in Swiss albino mouse assessed as erythema incidence at 140 mg/kg, po after 4 hrs of irradiation; assay type: organism-based; set-up: dose 140 mg/kg, route oral; conditions: in vivo; method in brief: as §1

## COc1ccc(CC2C3=C(CCCC3)CCN2c2c(F)c([N+](=O)[O-])c3c(=O)c(C(=O)O)cn(C4CC4)c3c2OC)cc1 (configuration not stated)
[1]
  IC50: 51.9 µM
Mus musculus [2]
  Activity: 0.33 mm
Vero
  IC50: 108 µM
Mus musculus [3]
  Activity: Non-toxic
Mus musculus [4]
  Activity: 0.33 mm
[5]
  Activity: 6.1
Mus musculus [6]
  Activity: Non-toxic
Mus musculus [7]
  Activity: Non-toxic
Mus musculus [8]
  Activity: 0.32 mm
[9]
  MIC: 0.68 µM (≈ 0.393 µg/mL)
Mus musculus [10]
  Activity: 0.33 mm
[11]
  Activity: 5.41
[12]
  Selectivity index: 676.31
[13]
  MIC: 0.16 µM (≈ 0.0924 µg/mL)
Mus musculus [14]
  Activity: Non-toxic
Mus musculus [15]
  Activity: 0.32 mm
Mus musculus [16]
  Activity: Non-toxic
